From ChEMBL document CHEMBL2331152, “Multivalent Interactions: Synthesis and Evaluation of Melanotropin Multimers - Tools for Melanoma Targeting” (ACS Med Chem Lett, 2013) come the findings set out here.

Series [1] concerns HEK293. Put plainly: Drug uptake in human HEK293 cells assessed as localization measured at 3 mins of incubation by FM 1-43 dye-microscopy. Conditions: hek293, 0.05 h. The format is ADME, cell-based.
The subject of series [2] is HEK293. Put plainly: Drug uptake in human HEK293 cells assessed as localization at cell surface measured after 90 mins of incubation by FM 1-43 dye-microscopy. The class given is ADME, cell-based. An outline of the steps: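 Ligands were Cy5-labelled through a triarginine linker and incubated with cells for 90 min. The membrane probe FM 1-43 was added two minutes before image acquisition. Membrane localization was assessed by epifluorescence microscopy.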

Series [3] has as its target T1, Melanocortin receptor 4 (Homo sapiens, UniProt P32245). Put plainly: Inhibition of human MC4R expressed in HEK293 cells assessed as cAMP accumulation by chemiluminescent immunoassay. The format is functional, cell-based. In general terms: Changes in cAMP serve as a functional read-out for many G protein-coupled receptors.
Series [4] deals with HEK293. The experiment in a line: Cytotoxicity against human HEK293 cells assessed as cell viability at 1 uM upto 48 hrs. The format is cell-based. Conditions: hek293, 48 h. An outline of the steps:
(§1)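 Cell viability was measured at three concentrations and three incubation times, up to 48 h. Values are expressed as % of untreated control and are the average of three independent experiments run in triplicate.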

Series [5] deals with HEK293. Put plainly: Cytotoxicity against human HEK293 cells assessed as cell viability at 10 uM upto 2 days. The class given is cell-based. The note with it: hek293, 48 h. An outline of the steps: as §1
Series [6] has as its target T1, Melanocortin receptor 4. Put plainly: Displacement of Eu-NDP-alpha-MSH from human MC4R expressed in HEK293 cells by time resolved fluorescence binding assay relative to multimer 1M. The format is cell-based. A digest of the protocol: (§2)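 Competition binding on HEK293 cells transfected to overexpress MC4R, against europium-labelled NDP-α-MSH tracer, read by time-resolved fluorescence. IC50 values are averaged from four experiments run in quadruplicate. Relative potency is expressed against the monovalent ligand.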

For series [7], the target named is T1, Melanocortin receptor 4. The experiment in a line: Displacement of Eu-NDP-alpha-MSH from human MC4R expressed in HEK293 cells by time resolved fluorescence binding assay. The class given is cell-based. A digest of the protocol: as §2

Calls of active or inactive are those of the source. The rule behind the calls is not given here.

T1 sequence (P32245 whole entry): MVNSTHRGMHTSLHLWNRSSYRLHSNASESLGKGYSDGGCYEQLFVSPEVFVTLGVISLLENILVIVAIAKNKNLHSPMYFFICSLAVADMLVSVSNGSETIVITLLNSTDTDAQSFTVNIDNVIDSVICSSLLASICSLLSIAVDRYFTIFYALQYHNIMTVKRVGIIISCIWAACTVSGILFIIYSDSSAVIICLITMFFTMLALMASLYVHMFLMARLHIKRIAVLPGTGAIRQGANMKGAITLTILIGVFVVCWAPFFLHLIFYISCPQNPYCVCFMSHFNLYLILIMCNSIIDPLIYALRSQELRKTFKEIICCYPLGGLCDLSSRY

As for `CC(=O)NCC(=O)NC(CCCNC(=O)CCNC(=O)C(CCCNC(=O)Cn1cc(CCC(=O)N[C@@H](Cc2cnc[nH]2)C(=O)N[C@H](Cc2ccccc2)C(=O)N[C@@H](CCCNC(=N)N)C(=O)N[C@@H](Cc2c[nH]c3ccccc23)C(N)=O)nn1)(CCCNC(=O)Cn1cc(CCC(=O)N[C@@H](Cc2cnc[nH]2)C(=O)N[C@H](Cc2ccccc2)C(=O)N[C@@H](CCCNC(=N)N)C(=O)N[C@@H](Cc2c[nH]c3ccccc23)C(N)=O)nn1)NC(=O)CNC(=O)Cn1cc(CCC(=O)N[C@@H](Cc2cnc[nH]2)C(=O)N[C@H](Cc2ccccc2)C(=O)N[C@@H](CCCNC(=N)N)C(=O)N[C@@H](Cc2c[nH]c3ccccc23)C(N)=O)nn1)(CCCNC(=O)CCNC(=O)C(CCCNC(=O)Cn1cc(CCC(=O)N[C@@H](Cc2cnc[nH]2)C(=O)N[C@H](Cc2ccccc2)C(=O)N[C@@H](CCCNC(=N)N)C(=O)N[C@@H](Cc2c[nH]c3ccccc23)C(N)=O)nn1)(CCCNC(=O)Cn1cc(CCC(=O)N[C@@H](Cc2cnc[nH]2)C(=O)N[C@H](Cc2ccccc2)C(=O)N[C@@H](CCCNC(=N)N)C(=O)N[C@@H](Cc2c[nH]c3ccccc23)C(N)=O)nn1)NC(=O)CNC(=O)Cn1cc(CCC(=O)N[C@@H](Cc2cnc[nH]2)C(=O)N[C@H](Cc2ccccc2)C(=O)N[C@@H](CCCNC(=N)N)C(=O)N[C@@H](Cc2c[nH]c3ccccc23)C(N)=O)nn1)C(=O)NCCC(=O)N[C@H](CCCNC(=N)N)C(=O)N[C@@H](CCCNC(=N)N)C(=O)N[C@H](CCCNC(=N)N)C(=O)N[C@@H](CCCCNC(=O)CCCCC[N+]1=C(/C=C/C=C/C=C2/N(C)c3ccccc3C2(C)C)C(C)(C)c2ccccc21)C(N)=O` (stereo not given in full), the Drug uptake entry in series [1] was “Not Active”; in series [2] it was “Active”.
Turning to `CC(=O)NCC(=O)NC(CCCNC(=O)CCNC(=O)C(CCCNC(=O)Cn1cc(CCC(=O)N[C@@H](Cc2cnc[nH]2)C(=O)N[C@H](Cc2ccccc2)C(=O)N[C@@H](CCCNC(=N)N)C(=O)N[C@@H](Cc2c[nH]c3ccccc23)C(N)=O)nn1)(CCCNC(=O)Cn1cc(CCC(=O)N[C@@H](Cc2cnc[nH]2)C(=O)N[C@H](Cc2ccccc2)C(=O)N[C@@H](CCCNC(=N)N)C(=O)N[C@@H](Cc2c[nH]c3ccccc23)C(N)=O)nn1)NC(=O)CNC(=O)Cn1cc(CCC(=O)N[C@@H](Cc2cnc[nH]2)C(=O)N[C@H](Cc2ccccc2)C(=O)N[C@@H](CCCNC(=N)N)C(=O)N[C@@H](Cc2c[nH]c3ccccc23)C(N)=O)nn1)(CCCNC(=O)CCNC(=O)C(CCCNC(=O)Cn1cc(CCC(=O)N[C@@H](Cc2cnc[nH]2)C(=O)N[C@H](Cc2ccccc2)C(=O)N[C@@H](CCCNC(=N)N)C(=O)N[C@@H](Cc2c[nH]c3ccccc23)C(N)=O)nn1)(CCCNC(=O)Cn1cc(CCC(=O)N[C@@H](Cc2cnc[nH]2)C(=O)N[C@H](Cc2ccccc2)C(=O)N[C@@H](CCCNC(=N)N)C(=O)N[C@@H](Cc2c[nH]c3ccccc23)C(N)=O)nn1)NC(=O)CNC(=O)Cn1cc(CCC(=O)N[C@@H](Cc2cnc[nH]2)C(=O)N[C@H](Cc2ccccc2)C(=O)N[C@@H](CCCNC(=N)N)C(=O)N[C@@H](Cc2c[nH]c3ccccc23)C(N)=O)nn1)C(=O)NCCC(N)=O` (stereo not given in full), the outcome in series [3] was Active. Besides, the Activity result in series [4] and in series [5] was “Non-toxic” each time. In series [6], this molecule gave a fold change (FC) of 104.
Consider `CCCC[C@H](NC(=O)[C@H](CO)NC(=O)[C@H](Cc1ccc(O)cc1)NC(=O)[C@H](CO)NC(C)=O)C(=O)N[C@@H](CCC(=O)O)C(=O)N[C@@H](Cc1cnc[nH]1)C(=O)N[C@H](Cc1ccccc1)C(=O)N[C@@H](CCCNC(=N)N)C(=O)N[C@@H](Cc1c[nH]c2ccccc12)C(=O)NCC(=O)N[C@@H](CCCCNC(=O)CCCCC[N+]1=C(/C=C/C=C/C=C2/N(C)c3ccccc3C2(C)C)C(C)(C)c2ccccc21)C(=O)N1CCC[C@H]1C(=O)N[C@H](C(N)=O)C(C)C`, for which the Drug uptake result in series [1] is listed as “Not Active”; in series [2], “Active”.
As to `N=C(N)NCCC[C@H](NC(=O)[C@@H](Cc1ccccc1)NC(=O)[C@H](Cc1cnc[nH]1)NC(=O)CCc1cn(CC(=O)NCCCC(CCCNC(=O)Cn2cc(CCC(=O)N[C@@H](Cc3cnc[nH]3)C(=O)N[C@H](Cc3ccccc3)C(=O)N[C@@H](CCCNC(=N)N)C(=O)N[C@@H](Cc3c[nH]c4ccccc34)C(N)=O)nn2)(NC(=O)CNC(=O)Cn2cc(CCC(=O)N[C@@H](Cc3cnc[nH]3)C(=O)N[C@H](Cc3ccccc3)C(=O)N[C@@H](CCCNC(=N)N)C(=O)N[C@@H](Cc3c[nH]c4ccccc34)C(N)=O)nn2)C(=O)NCCC(N)=O)nn1)C(=O)N[C@@H](Cc1c[nH]c2ccccc12)C(N)=O` (stereo not given in full), the result in series [3] was Active. Also, in series [6], the fold change (FC) came out at 350.
As for `N=C(N)NCCC[C@H](NC(=O)[C@@H](Cc1ccccc1)NC(=O)[C@H](Cc1cnc[nH]1)NC(=O)CCc1cn(CC(=O)NCC(=O)NC(CCCNC(=O)Cn2cc(CCC(=O)N[C@@H](Cc3cnc[nH]3)C(=O)N[C@H](Cc3ccccc3)C(=O)N[C@@H](CCCN=C(N)N)C(=O)N[C@@H](Cc3c[nH]c4ccccc34)C(N)=O)nn2)(CCCNC(=O)Cn2cc(CCC(=O)N[C@@H](Cc3cnc[nH]3)C(=O)N[C@H](Cc3ccccc3)C(=O)N[C@@H](CCCN=C(N)N)C(=O)N[C@@H](Cc3c[nH]c4ccccc34)C(N)=O)nn2)C(=O)NCCC(N)=O)nn1)C(=O)N[C@@H](Cc1c[nH]c2ccccc12)C(N)=O`, the Activity entry in series [4] and in series [5] was “Non-toxic” each time.
The term IC50 denotes the concentration needed to halve the response being measured. `CC(=O)NCCCC(CCCNC(C)=O)(NC(=O)CNC(=O)Cn1cc(CCC(=O)N[C@@H](Cc2cnc[nH]2)C(=O)N[C@H](Cc2ccccc2)C(=O)N[C@@H](CCCN=C(N)N)C(=O)N[C@@H](Cc2c[nH]c3ccccc23)C(=O)O)nn1)C(=O)NCCC(N)=O` came in with an IC50 in series [7] of 4.9 µM.
Turning to `CN1/C(=C/C=C/C=C/C2=[N+](CCCCCC(=O)NCCCC[C@H](NC(=O)[C@@H](CCCNC(=N)N)NC(=O)[C@H](CCCNC(=N)N)NC(=O)[C@@H](CCCNC(=N)N)NC(=O)CCNC(=O)C(CCCNC(=O)Cn3cc(CCC(=O)N[C@@H](Cc4cnc[nH]4)C(=O)N[C@H](Cc4ccccc4)C(=O)N[C@@H](CCCNC(=N)N)C(=O)N[C@@H](Cc4c[nH]c5ccccc45)C(N)=O)nn3)(CCCNC(=O)Cn3cc(CCC(=O)N[C@@H](Cc4cnc[nH]4)C(=O)N[C@H](Cc4ccccc4)C(=O)N[C@@H](CCCNC(=N)N)C(=O)N[C@@H](Cc4c[nH]c5ccccc45)C(N)=O)nn3)NC(=O)CNC(=O)Cn3cc(CCC(=O)N[C@@H](Cc4cnc[nH]4)C(=O)N[C@H](Cc4ccccc4)C(=O)N[C@@H](CCCNC(=N)N)C(=O)N[C@@H](Cc4c[nH]c5ccccc45)C(N)=O)nn3)C(N)=O)c3ccccc3C2(C)C)C(C)(C)c2ccccc21` (stereo not given in full), the values for the Drug uptake result in series [1] and in series [2] were “Not Active” and “Active”, respectively.
